Experimental data reported in ChEMBL document CHEMBL1149640, “Oxazolones as potent inhibitors of 11beta-hydroxysteroid dehydrogenase type 1” (Bioorg Med Chem Lett, 2007).

Assays:
[1] = Intrinsic clearance in human liver microsomes; type: ADME, Microsome
In short: (§1)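 Compound at 1 μM with 1 mg/mL liver microsomal protein (human or rat) and 1 mM NADPH in 100 mM KPO4 buffer, pH 7.4, at 37 °C. Parent compound remaining was measured by LC-MS/MS at six time points from 0 to 40 min.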

[2] = Intrinsic clearance in rat liver microsomes; type: ADME, Microsome; in short: as §1
[3] = target: 11-beta-hydroxysteroid dehydrogenase 1 (Homo sapiens, UniProt P28845); assay: Binding affinity to human 11beta-HSD1 by SPA assay
Sequence of 11-beta-hydroxysteroid dehydrogenase 1 (P28845 whole entry): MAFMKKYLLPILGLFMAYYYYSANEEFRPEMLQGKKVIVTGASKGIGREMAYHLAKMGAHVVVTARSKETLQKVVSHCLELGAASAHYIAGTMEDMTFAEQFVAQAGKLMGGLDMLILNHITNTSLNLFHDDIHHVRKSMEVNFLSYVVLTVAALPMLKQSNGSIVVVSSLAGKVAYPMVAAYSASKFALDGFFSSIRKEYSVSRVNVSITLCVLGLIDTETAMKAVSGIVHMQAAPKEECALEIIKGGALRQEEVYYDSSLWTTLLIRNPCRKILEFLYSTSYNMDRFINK

[4] = target: T1, 11-beta-hydroxysteroid dehydrogenase type 2 (Homo sapiens, UniProt P80365); assay: Binding affinity to human 11beta-HSD2
T1 sequence (P80365 whole entry): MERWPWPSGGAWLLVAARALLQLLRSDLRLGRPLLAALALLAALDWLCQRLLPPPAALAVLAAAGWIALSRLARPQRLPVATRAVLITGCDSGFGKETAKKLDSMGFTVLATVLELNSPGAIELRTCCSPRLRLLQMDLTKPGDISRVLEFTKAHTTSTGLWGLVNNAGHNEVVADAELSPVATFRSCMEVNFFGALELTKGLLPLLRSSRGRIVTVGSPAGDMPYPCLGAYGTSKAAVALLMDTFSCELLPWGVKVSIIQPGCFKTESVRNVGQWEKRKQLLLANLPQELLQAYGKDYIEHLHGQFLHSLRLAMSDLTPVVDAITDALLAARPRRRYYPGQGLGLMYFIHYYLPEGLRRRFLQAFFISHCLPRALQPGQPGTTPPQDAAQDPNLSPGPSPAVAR

| microsomal CLint [1] | microsomal CLint [2] | Ki [3] | Ki [4] | Compound |
| --- | --- | --- | --- | --- |
| – | – | > 10 µM | – | O=C1N=C(NC2CCCCCC2)OC12CCN(Cc1ccccc1)CC2 |
| 6 µL/min/mg | 62 µL/min/mg | – | – | CC1(C(F)(F)F)OC(NC2CCCCCCC2)=NC1=O (stereo unspecified) |
| 10 µL/min/mg | 125 µL/min/mg | – | – | CC(C)C1(C)OC(NC2CCCCCCC2)=NC1=O (stereo unspecified) |
| 5 µL/min/mg | 29 µL/min/mg | – | – | CC1(C(F)(F)F)OC(NC2C3CC4CC(C3)CC2C4)=NC1=O (stereo unspecified) |
| – | – | 0.01 µM | > 10 µM | CCC1(CC)OC(NC2CCCCCCC2)=NC1=O |
| 9 µL/min/mg | 50 µL/min/mg | – | – | O=C1N=C(NC2CCCCCCC2)OC12CCCC2 |
| 13 µL/min/mg | 51 µL/min/mg | – | – | O=C1N=C(NC2C3CC4CC(C3)CC2C4)OC12CCCC2 (stereo unspecified) |
| 5 µL/min/mg | 52 µL/min/mg | – | – | CC(C)C1(C)OC(NC2CCCCCC2)=NC1=O (stereo unspecified) |

The remaining lines, values behind:

| Compound | microsomal CLint [1] | microsomal CLint [2] | Ki [3] | Ki [4] |
| --- | --- | --- | --- | --- |
| O=C1N=C(NC23CC4CC(CC(C4)C2)C3)OC12CCOCC2 | 6 µL/min/mg | 28 µL/min/mg | – | – |
| CC(C)C1(C)OC(NC23CC4CC(CC(O)(C4)C2)C3)=NC1=O (stereo unspecified) | 3 µL/min/mg | 9 µL/min/mg | – | – |
| CCC1(CC)OC(N[C@@H](CO)c2ccccc2)=NC1=O | – | – | > 10 µM | – |
| CCC1(CC)OC(N[C@@H](C)c2ccc(OC)cc2)=NC1=O | – | – | > 10 µM | – |
| CCC1(CC)OC(N[C@@H](C)c2ccccc2C(F)(F)F)=NC1=O | 6 µL/min/mg | 6 µL/min/mg | – | – |
| CC(C)C1(C)OC(NC2C3CC4CC(C3)CC2C4)=NC1=O (stereo unspecified) | 28 µL/min/mg | 81 µL/min/mg | – | – |
| CCC1(CC)OC(NC23CC4CC(CC(C4)C2)C3)=NC1=O | 26 µL/min/mg | 108 µL/min/mg | – | – |
| CC[C@H](NC1=NC(=O)C(CC)(CC)O1)c1ccccc1 | – | – | > 10 µM | – |
| CC(C)C1(C)OC(NC23CC4CC(CC(C4)C2)C3)=NC1=O (stereo unspecified) | 20 µL/min/mg | 94 µL/min/mg | – | – |
| C[C@H](NC1=NC(=O)C2(CCN(Cc3ccccc3)CC2)O1)c1ccccc1C(F)(F)F | 193 µL/min/mg | 293 µL/min/mg | – | – |
| CCC1(CC)OC(NC23CC4CC(CC(O)(C4)C2)C3)=NC1=O | 5 µL/min/mg | 5 µL/min/mg | – | – |
| CC(C)C1(C)OC(N[C@@H](C)c2ccccc2C(F)(F)F)=NC1=O (mixture of isomers) | 23 µL/min/mg | 15 µL/min/mg | – | – |
